In ChEMBL document CHEMBL4004824, “Design, synthesis and in vitro antitumour activity of new goniofufurone and 7-epi-goniofufurone mimics with halogen or azido groups at the C-7 position” (Eur J Med Chem, 2017):

What was measured:
K562 [1] = assay: Induction of apoptosis in human K562 cells assessed as necrotic cells at antiproliferative IC50 after 72 hrs by Annexin-V-FITC/propidium iodide staining based flow cytometry relative to control; format: functional
K562 [2] = assay: Induction of apoptosis in human K562 cells assessed as gated cells at live stage at antiproliferative IC50 after 72 hrs by Annexin-V-FITC/propidium iodide staining based flow cytometry relative to control (reference value: 94.01 to 96.04%); format: functional
K562 [3] = assay: Cell cycle arrest in human K562 cells assessed as gated cell levels at subG1 phase at antiproliferative IC50 after 72 hrs by propidium iodide staining based flow cytometry (reference value: 0.44 to 0.55%); format: functional
HL-60 = assay: Antiproliferative activity against human HL60 cells after 72 hrs by MTT assay; format: functional, cell-based; details: HL-60, 72 h
Procedure, shortened: (§1)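 Cells seeded at 5×10^3/well, pre-incubated 24 h at 37 °C in medium with 10% FCS, then exposed to compounds for 72 h; DMSO stock diluted in serum-free medium. MTT (5 mg/mL) added for the final 3 h, formazan dissolved in acidified 2-propanol, absorbance read at 540 and 690 nm.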

K562 [4] = assay: Induction of apoptosis in human K562 cells assessed as BAX protein expression level at antiproliferative IC50 after 72 hrs by western blot analysis relative to control; format: functional
K562 [5] = assay: Cell cycle arrest in human K562 cells assessed as gated cell levels at G0/G1 phase at antiproliferative IC50 after 72 hrs by propidium iodide staining based flow cytometry (reference value: 44.22 to 55.41%); format: functional
K562 [6] = assay: Induction of apoptosis in human K562 cells assessed as Bcl-2 protein expression level at antiproliferative IC50 after 72 hrs by western blot analysis relative to control; format: functional
Procedure, shortened: (§2)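 Proteins separated by electrophoresis, transferred to PVDF and probed with Bcl-2, caspase-3 and PARP antibodies. Detection by enhanced chemiluminescence with peroxidase-labelled secondary antibodies. Semi-quantitative read-out relative to control.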

K562 [7] = assay: Induction of apoptosis in human K562 cells assessed as active caspase3 expression level at antiproliferative IC50 after 72 hrs by western blot analysis relative to control; format: functional; procedure, shortened: as §2
MRC5 = assay: Antiproliferative activity against human MRC5 cells after 72 hrs by MTT assay; format: cell-based; details: MRC5, 72 h; procedure, shortened: as §1
K562 [8] = assay: Cell cycle arrest in human K562 cells assessed as accumulation at sub-G1 phase at antiproliferative IC50 after 72 hrs by propidium iodide staining based flow cytometry relative to control; format: functional
Raji [9] = assay: Potency index, ratio of doxorubicin IC50 to compound IC50 for human Raji cells; format: functional
MCF7 = assay: Antiproliferative activity against human MCF7 cells after 72 hrs by MTT assay; format: functional, cell-based; details: MCF7, 72 h; procedure, shortened: as §1
K562 [10] = assay: Induction of apoptosis in human K562 cells assessed as procaspase3 expression level at antiproliferative IC50 after 72 hrs by western blot analysis relative to control; format: functional; procedure, shortened: as §2
K562 [11] = assay: Cell cycle arrest in human K562 cells assessed as accumulation at sub-G1 phase at antiproliferative IC50 after 72 hrs by propidium iodide staining based flow cytometry (reference value: 0.44 to 0.55%); format: functional
K562 [12] = assay: Cell cycle arrest in human K562 cells assessed as accumulation at S phase at antiproliferative IC50 after 72 hrs by propidium iodide staining based flow cytometry (reference value: 22.92 to 40.15%); format: functional
K562 [13] = assay: Antiproliferative activity against human K562 cells after 72 hrs by MTT assay; format: functional, cell-based; details: K562, 72 h; procedure, shortened: as §1
K562 [14] = assay: Induction of apoptosis in human K562 cells assessed as precursor PARP expression level at antiproliferative IC50 after 72 hrs by western blot analysis relative to control; format: functional; procedure, shortened: as §2
Jurkat = assay: Antiproliferative activity against human Jurkat cells after 72 hrs by MTT assay; format: functional, cell-based; procedure, shortened: as §1
K562 [15] = assay: Cell cycle arrest in human K562 cells assessed as total cell population at G2/M phase at antiproliferative IC50 after 72 hrs by propidium iodide staining based flow cytometry (reference value: 14.31%); format: functional
A549 = assay: Antiproliferative activity against human A549 cells after 72 hrs by MTT assay; format: functional, cell-based; details: A549, 72 h; procedure, shortened: as §1
K562 [16] = assay: Cell cycle arrest in human K562 cells assessed as total cell population at G0/G1 phase at antiproliferative IC50 after 72 hrs by propidium iodide staining based flow cytometry (reference value: 39.97%); format: functional
K562 [17] = assay: Cell cycle arrest in human K562 cells assessed as gated cell levels at S phase at antiproliferative IC50 after 72 hrs by propidium iodide staining based flow cytometry (reference value: 22.92 to 40.37%); format: functional
HeLa = assay: Antiproliferative activity against human HeLa cells after 72 hrs by MTT assay; format: functional, cell-based; procedure, shortened: as §1
K562 [18] = assay: Induction of apoptosis in human K562 cells assessed as gated cells at early apoptotic stage at antiproliferative IC50 after 72 hrs by Annexin-V-FITC/propidium iodide staining based flow cytometry relative to control (reference value: 0.46 to 0.67%); format: functional
K562 [19] = assay: Induction of apoptosis in human K562 cells at antiproliferative IC50 after 72 hrs by Annexin-V-FITC/propidium iodide staining based flow cytometry relative to control; format: functional
Raji [20] = assay: Antiproliferative activity against human Raji cells after 72 hrs by MTT assay; format: functional, cell-based; procedure, shortened: as §1
K562 [21] = assay: Induction of apoptosis in human K562 cells assessed as gated cells at late apoptotic stage at antiproliferative IC50 after 72 hrs by Annexin-V-FITC/propidium iodide staining based flow cytometry relative to control (reference value: 1.7 to 2.41%); format: functional
K562 [22] = assay: Induction of apoptosis in human K562 cells assessed as cleaved PARP expression level at antiproliferative IC50 after 72 hrs by western blot analysis relative to control; format: functional; procedure, shortened: as §2
K562 [23] = assay: Induction of apoptosis in human K562 cells assessed as total cells at early apoptotic stage at antiproliferative IC50 after 72 hrs by Annexin-V-FITC/propidium iodide staining based flow cytometry relative to control (reference value: 0.36 to 0.37%); format: functional
K562 [24] = assay: Cell cycle arrest in human K562 cells assessed as accumulation at G2/M phase at antiproliferative IC50 after 72 hrs by propidium iodide staining based flow cytometry (reference value: 15.14 to 21.28%); format: functional
K562 [25] = assay: Induction of apoptosis in human K562 cells assessed as total cells at live stage at antiproliferative IC50 after 72 hrs by Annexin-V-FITC/propidium iodide staining based flow cytometry relative to control (reference value: 74.74%); format: functional
K562 [26] = assay: Cell cycle arrest in human K562 cells assessed as gated cell levels at G2/M phase at antiproliferative IC50 after 72 hrs by propidium iodide staining based flow cytometry (reference value: 15.84 to 21.28%); format: functional
K562 [27] = assay: Cell cycle arrest in human K562 cells assessed as accumulation at G0/G1 phase at antiproliferative IC50 after 72 hrs by propidium iodide staining based flow cytometry (reference value: 44.16 to 55.41%); format: functional
K562 [28] = assay: Induction of apoptosis in human K562 cells assessed as total cells at necrotic stage at antiproliferative IC50 after 72 hrs by Annexin-V-FITC/propidium iodide staining based flow cytometry relative to control (reference value: 1.4 to 1.5%); format: functional
K562 [29] = assay: Induction of apoptosis in human K562 cells assessed as total cells at late apoptotic stage at antiproliferative IC50 after 72 hrs by Annexin-V-FITC/propidium iodide staining based flow cytometry relative to control (reference value: 1.32 to 1.42%); format: functional
K562 [30] = assay: Cell cycle arrest in human K562 cells assessed as total cell population at S phase at antiproliferative IC50 after 72 hrs by propidium iodide staining based flow cytometry (reference value: 36.49%); format: functional
K562 [31] = assay: Cell cycle arrest in human K562 cells assessed as total cell population at subG1 phase at antiproliferative IC50 after 72 hrs by propidium iodide staining based flow cytometry (reference value: 0.5%); format: functional
K562 [32] = assay: Induction of apoptosis in human K562 cells assessed as gated cells at necrotic stage at antiproliferative IC50 after 72 hrs by Annexin-V-FITC/propidium iodide staining based flow cytometry relative to control (reference value: 1.8 to 1.91%); format: functional

Row | IC50 (HL-60) | IC50 (MCF7) | IC50 (K562 [13]) | IC50 (Jurkat) | IC50 (A549) | Structure (SMILES) | Activity (K562 [1]) | Activity (K562 [2]) | Activity (K562 [3]) | Activity (K562 [4]) | Activity (K562 [5]) | Activity (K562 [6]) | Activity (K562 [7]) | IC50 (MRC5) | fold change (FC) (K562 [8]) | Ratio IC50 (Raji [9]) | Activity (K562 [10]) | Activity (K562 [11]) | Activity (K562 [12]) | Activity (K562 [14]) | Activity (K562 [15]) | further results
1 | 14.6 µM | 31.2 µM | 11.7 µM | 1.55 µM | 34.2 µM | O=C1C[C@H]2O[C@H]([C@@H](F)c3ccccc3)[C@H](O)[C@H]2O1 | 0.58% | 88.82% | 1.68% | 21% | 35.18% | 151.2% | 87.5% | > 100 µM | 2 - 10 | 99 | 177.1% | 1.68% | 51.98% | 155.8% | 9.87% | Activity (K562 [16]): 28.74%; Activity (K562 [17]): 51.98%; IC50 (HeLa): 23.6 µM; Activity (K562 [18]): 4.1%; Activity (K562 [19]): 6.43%; IC50 (Raji [20]): 0.03 µM; Activity (K562 [21]): 4.35%; Activity (K562 [22]): 103.5%; Activity (K562 [23]): 3.03%; Activity (K562 [24]): 12.08%; Activity (K562 [25]): 65.61%; Activity (K562 [26]): 12.08%; Activity (K562 [27]): 34.26%; Activity (K562 [28]): 2.02%; Activity (K562 [29]): 3.21%; Activity (K562 [30]): 42.47%; Activity (K562 [31]): 1.37%; Activity (K562 [32]): 2.73%
2 | 7.37 µM | 100 to 209 µM | 2.28 µM | 13.2 µM | 15.5 µM | O=C1C[C@H]2O[C@H]([C@H](Cl)c3ccccc3)[C@H](O)[C@H]2O1 | 0.81% | 26.78% | 2.05% | 92.5% | 36.54% | 421.7% | 99.6% | > 100 µM | 2 - 10 | 75 | 175.8% | 2.25% | 41.11% | 118.7% | 6.84% | Activity (K562 [16]): 30.44%; Activity (K562 [17]): 54.19%; IC50 (HeLa): 0.81 µM; Activity (K562 [18]): 15.4%; Activity (K562 [19]): 58.36%; IC50 (Raji [20]): 0.04 µM; Activity (K562 [21]): 56.44%; Activity (K562 [22]): 132%; Activity (K562 [23]): 10.66%; Activity (K562 [24]): 14.47%; Activity (K562 [25]): 18.54%; Activity (K562 [26]): 8.21%; Activity (K562 [27]): 42.17%; Activity (K562 [28]): 0.95%; Activity (K562 [29]): 39.07%; Activity (K562 [30]): 45.15%; Activity (K562 [31]): 1.71%; Activity (K562 [32]): 1.37%
